Hits are enriched below; roughly 9% of the tested compounds scored in any of these assays.
D1 mod – allosterically modulates the human D1 dopamine receptor | P21728 | HEK293 D1, CRE-luciferase, dopamine EC30 potentiation; actives deviate in either direction | B-score at 10 µM | 58,000 tested, 5.9% active | AID 641;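 active = luminescence count or its row- and column-corrected plate score outside the 99.7% band of the plate's sample wells, on either side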
Target sequence (P21728 whole entry, looked up): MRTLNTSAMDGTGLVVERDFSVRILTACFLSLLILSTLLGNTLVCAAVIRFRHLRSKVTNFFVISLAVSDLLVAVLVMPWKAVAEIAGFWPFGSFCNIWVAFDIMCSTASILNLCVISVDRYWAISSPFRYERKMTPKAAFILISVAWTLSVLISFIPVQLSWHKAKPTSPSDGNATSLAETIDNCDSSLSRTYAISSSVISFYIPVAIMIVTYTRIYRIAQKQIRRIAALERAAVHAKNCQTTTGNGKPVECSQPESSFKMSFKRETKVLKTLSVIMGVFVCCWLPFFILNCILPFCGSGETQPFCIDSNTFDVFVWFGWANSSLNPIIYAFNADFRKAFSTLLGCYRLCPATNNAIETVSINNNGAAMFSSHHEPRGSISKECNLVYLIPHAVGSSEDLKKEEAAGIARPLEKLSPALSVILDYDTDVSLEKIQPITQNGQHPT
M1 ag – M1 muscarinic receptor agonism; B-score at 10 µM; CHO-M1 cells, Fluo-4 calcium fluorescence, agonist mode; stronger effect = higher value; AID 626; 64,000 tested, 3% active;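 active = fluorescence rise, raw or as B-score row- and column-corrected plate score, outside the 99.7% band of its plate's samples, either direction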
Htt clearance – compounds clearing mutant huntingtin protein; 47,000 tested, 0.42% active; HeLa Exon1htt(103Q)mCFP, aggregate imaging; zero = plate's median compound well; inhibition, % at 1.5 µM;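 active = inhibition of aggregate fluorescence above about 70%, also judged a hit by eye on the cell image, limit read from the data, passing the limit was not always enough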;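 also: cells exposed to compound for three days before fixation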
M1 antagonist – M1 muscarinic receptor (rat) antagonism; B-score at 10 µM; AID 628; CHO-M1 cells, Fluo-4 calcium, ACh EC80 antagonist mode; stronger effect = lower value; 64,000 tested, 3.4% active; P08482;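 active = calcium fluorescence response, raw or row-and-column corrected B-score, differing from the plate sample mean either way at a set confidence level, mostly lower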
AP complement – orthogonal test for alternative complement pathway inhibitors | Human serum alternative complement pathway, LPS-coated ELISA, C3 deposition; tested in compound mixtures | inhibition, % at 5 µM | 62,000 tested, 0.08% active | AID 1235;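 active = inhibition above 30% in each of the two pooled mixtures holding the compound, so the lower value exceeds 30%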;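 also: 0% = serum in Mg-EGTA without compound and 100% = EDTA serum blank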
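Test system: human serum alternative complement pathway, C3 deposition on LPS-coated wells; also added: Plate-bound LPS; doses: 5 µM per compound in ten-compound mixtures; schedule: 1 h at 37 °C; detection: Anti-C3 ELISA, OD 450 nm; evaluation: percent inhibition of C3 deposition onto LPS; repeats: two pool placements per compound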
Active calls of the source: *.

Screening CN(C)c1ccc(C2CC(=O)NC3=C2C(=O)CC(C)(C)C3)cc1 (centres undefined) returned M1 ag 0.25, Htt clearance 18, M1 antagonist -0.042 and AP complement 8.
For C=CCn1c(C)cc(C(=O)CSc2nnc(NCc3ccccc3)s2)c1C the results were D1 mod 0.035, M1 ag -0.065, Htt clearance -26, M1 antagonist 1.9* and AP complement 20.
For O=C(NC(=O)c1cccc(OC(F)(F)C(F)F)c1)OC1CCS(=O)(=O)C1 (centres undefined) the results were D1 mod -0.65, M1 ag 22*, M1 antagonist -19* and AP complement 8.
Screening CC(C)Cn1cc(C(=O)N2CCN(c3ccccn3)CC2)c2c3ccccc3n(C)c2c1=O returned D1 mod -0.15, M1 ag 2.1, Htt clearance -25, M1 antagonist -0.48 and AP complement 7.
Screening CN(C)c1cccc(C(=O)OCC(=O)NCC2CCCO2)c1 (centres undefined) returned D1 mod -0.28, M1 ag 0.079, M1 antagonist -0.079 and AP complement -12.
`O=C1C2ON(c3ccccc3)C(c3ccncc3)C2C(=O)N1c1ccccc1` (centres undefined) gave M1 ag -0.81, Htt clearance -18 and M1 antagonist 0.72.
Screening Cc1cccc(-c2noc(CCCC(=O)Nc3cccnc3)n2)c1 returned M1 ag -0.46, Htt clearance 15, M1 antagonist -0.0022 and AP complement 13.
`CN(C)C=Nc1ccc2nn(-c3ccccc3)nc2c1` gave D1 mod -2.5*, M1 ag -1.3, M1 antagonist -1.2 and AP complement 1.
Screening CSc1cccc(NS(=O)(=O)c2ccc(F)cc2)c1 returned M1 ag 0.57, Htt clearance -33, M1 antagonist 0.22 and AP complement 34*.
Cc1[nH]c2ccccc2c1Cc1nnc(SCc2ccccc2)o1 was read as Htt clearance 26.
`COc1ccc(Cn2c(O)cc(=O)[nH]c2=O)cc1` gave M1 ag -0.24, Htt clearance -66 and M1 antagonist 0.14.
`CC(NC(=O)c1ccnc(C(C)(C)C)c1)c1ccccc1` (centres undefined) gave M1 ag -0.24, Htt clearance -59, M1 antagonist 0.52 and AP complement 17.
For Cc1ccc(SCCC(=O)NCCSCc2ccccc2C)cc1 the results were Htt clearance -6.
Screening CCC(CO)Nc1ncnc2c1cnn2-c1ccc(Cl)cc1 (centres undefined) returned D1 mod -5.7*, M1 ag 1.5, Htt clearance 46, M1 antagonist -0.71 and AP complement 12.
`O=C1c2ccccc2C(=O)C1c1ccncc1` gave D1 mod -3.5*, M1 ag -1.3, Htt clearance 33, M1 antagonist -1.2 and AP complement -6.
For CCOc1cc(-c2ccccc2)nc(N)n1 the results were D1 mod 8.2*, M1 ag 0.61, Htt clearance -31, M1 antagonist 0.72 and AP complement 12.
Screening Nc1c2c(nc3ccn(Cc4ccccc4)c(=O)c13)CCC2 returned D1 mod -3.2*, M1 ag 0.73, Htt clearance 12, M1 antagonist -0.79 and AP complement 27.
`CCCn1nc(Oc2nc(SC)nc(N(C)C)n2)ccc1=O` gave M1 ag -0.84, Htt clearance -13 and M1 antagonist 2*.
Screening O=C(CCCn1c(=S)[nH]c2ccccc2c1=O)N1CCCCC1 returned D1 mod 0.62, M1 ag -0.34, Htt clearance 73*, M1 antagonist -0.23 and AP complement -7.
COc1ccc(C(=O)NCC2OCCc3ccccc32)c(O)c1 (centres undefined) was read as D1 mod -1.2, M1 ag -0.39, Htt clearance 44, M1 antagonist -0.092 and AP complement 19.
Cc1n[nH]c(C)c1Cc1ccc(C(=O)O)cc1 was read as D1 mod 0.13, M1 ag 0.059, M1 antagonist -0.52 and AP complement 13.
For COc1ccc(OC)c(C2=Nn3c(nnc3-c3cc(OC)c(OC)c(OC)c3)SC2)c1 the results were D1 mod 0.98, M1 ag 3.3*, M1 antagonist -0.00012 and AP complement 11.

Assay outcomes as filed in PubChem.
